# Dynein cargo inh: dynein cargo transport inhibition. 3617.4 mouse cells, GR-EGFP nuclear translocation imaging; test concentration mostly 20 µM; stimulated with dexamethasone, 1 µM; hits give low values. z-score, hits read low. AID 1381. 0.47% of 220,000 active;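 active = plate z-score of nuclear minus cytoplasmic receptor signal below a set negative limit, without overly bright fluorescence or cell loss, cut at about -3.5 in these data, passing the limit was not always enough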;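 note: z-score of nuclear minus cytoplasmic ring GR-EGFP intensity difference per well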
#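 Buffer or medium: tet-free, stripped-serum medium; Also added: dexamethasone, 1.0 µM final; Technique: high-content fluorescence imaging after fixation; Times: 48 h induction, 1 h compound, 30 min dex at 37 °C; Read-out: per-cell GR-EGFP intensity, nucleus versus surrounding cytoplasmic ring, well-averaged.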
# UPR CHOP act: apoptotic UPR (CHOP) activation | CHO-CHOP luciferase reporter, luminescence; percent of tunicamycin response over DMSO baseline | activation, % at 10 µM | 0.34% of 330,000 active | AID 449763;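 active = at 10 µM dose, activation of 40% or more, normalized to positive control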
#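 Dosing – one dose, 10 µM in 0.5% DMSO · System – CHO-CHOP cells, stable luciferase reporter of PERK-eIF2a-CHOP signalling · Input – 500 cells/well · Control set – tunicamycin 10 µg/mL final as positive, DMSO-only wells as negative · Timing – 6 h compound treatment, 37 °C · Measure – % activation vs tunicamycin · Technique – luminescence read with Steady-Glo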
# Lmaj promast: reduces viability of Leishmania major promastigotes; resazurin fluorescence viability; inhibition, % at 10 µM; 9% of 200,000 active; in the data active = inhibition above about 50%;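 note: promastigotes grown with compound for 44 hours at 28 °C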
# UPR XBP1 act: activators of adaptive arm of unfolded protein response (XBP1); 0.33% of 330,000 active; CHO-XBP1 luciferase reporter, IRE1-XBP1 UPR activation, luminescence; percent of tunicamycin response, DMSO as zero; activation, % at 20 µM;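 active = versus positive control, 20 µM dose yields 30% or more activation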
#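 Material: CHO cell line with stable XBP1 luciferase reporter; schedule: 16-18 h cell attachment at 37 °C, then 6 h compound exposure; signal: glow luminescence from Steady-Glo reagent; medium: serum-containing F12 medium, 10% FBS; benchmarks: tunicamycin 10 µg/mL and vehicle-only wells; read-out: percent activation relative to tunicamycin reference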
# CHOP inhibitor: CHOP inhibition in unfolded protein response. 3.8% of 220,000 active. CHO-K1 CHOP-promoter luciferase, tunicamycin-induced, 15-18 h. inhibition, % at 10 µM. AID 2732;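 active = compounds that reduced the stress-induced luciferase reporter signal by more than about 70% of percent inhibition, limit read from the data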
# T cruzi repl: blocks replication of Trypanosoma cruzi; inhibition, % (test concentration not listed); T. cruzi beta-gal in NIH3T3, luminescence, 90 h; 1.4% of 300,000 active; AID 1885;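 active = mean inhibition across valid replicates above about 55%, limit read from the data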;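 note: signal also drops with host cell toxicity which is not excluded here; higher percent means less beta-gal luminescence so fewer parasites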
#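 System: mouse NIH/3T3 fibroblasts infected with β-gal-expressing T. cruzi Tulahuen C4 / Input: NIH/3T3 cells, 5,000 per well / Buffer or medium: Low-serum DMEM with 2% FBS / Probe or stimulus: 5000 reporter trypomastigotes per well / Schedule: ≥90 h infection period, 3 h prior cell attachment / Measured by: GalScreen luminescence, 60 min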
# XBP1 UPR conf: adaptive UPR (XBP1) activation, confirmed; shares compounds with UPR XBP1 act; CHO-XBP1 IRE1-XBP1 luciferase reporter, luminescence; activation, % at 20 µM; 63% of 1,000 active;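 active = reporter signal at least 30% of the positive control's activation in two or more of four replicate wells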
# Hits are given with their value; . = inactive; / = no result given. This excerpt belongs to a sample that is enriched for hits.
SMILES,Dynein cargo inh,UPR CHOP act,Lmaj promast,UPR XBP1 act,CHOP inhibitor,T cruzi repl,XBP1 UPR conf
O=[N+]([O-])c1ccc(N/N=C/c2ccc(OCc3cccc4ccccc34)cc2)nc1,.,.,.,74.2,.,.,34.5
COc1cc(-c2noc(C)c2C#Cc2ccc(N)cc2)cc(OC)c1OC,/,.,/,59.4,/,.,.
CNC(=O)c1ccsc1NC(=O)CS(=O)(=O)c1ccc(Cl)cc1,/,.,/,.,/,.,/
CCOC(=O)c1cc2c(ccn2C)n1Cc1ccccc1Cl,.,.,.,.,.,.,/
O=C(Nc1ccc([N+](=O)[O-])cc1)C(Cc1ccccc1)N1C(=O)c2cccc3cccc(c23)C1=O (stereo unspecified),.,.,.,41.8,.,.,45.5
COC(=O)c1ccc(N2CCN(C)CC2)c(NC(=O)c2ccc(-c3ccc(Cl)cc3)o2)c1,/,.,/,44.6,/,.,.
CCN(CC)C(=O)c1[nH]cnc1C(=O)NC1CCN(C(=O)OC(C)(C)C)CC1,/,.,/,.,/,/,/
Clc1ccc(-c2ccc(-c3nn4c(-c5ccco5)nnc4s3)o2)cc1,.,.,.,90.7,/,.,.
COc1cccc(NC(=O)Cn2c3ccc(F)cc3c3nc4n(c(=O)c32)CCCS4)c1,/,.,/,.,/,.,/
Cc1onc(-c2ccccc2)c1C(=O)N/N=C(\N)COc1ccc(Cl)cc1,.,.,.,.,.,.,/
O=C(N=Nc1c(O)n(C2OC(=O)c3ccccc32)c2ccccc12)c1ccc(O)cc1 (stereo unspecified),.,.,.,105.0,78.4,.,.
Cc1ccc(S(=O)(=O)[N-]c2nc3ccccc3nc2-n2cc[n+](Cc3ccccc3)c2)cc1,.,.,/,.,.,.,/
Cc1ccc(S(=O)(=O)CCC(=O)OCCOc2cccc(Br)c2)cc1,/,.,/,.,/,/,/
Nc1nc(Nc2ccccc2)nc(NC2CCCCC2)c1[N+](=O)[O-],/,.,/,42.5,/,.,35.3
C/C(=N/Nc1cc(-c2ccccc2)nc(-c2ccccc2)n1)c1ccc(O)cc1,.,.,89.3,67.8,74.8,.,57.5
O=C(CSc1ccc2nnc(-c3ccc(Cl)cc3)n2n1)N1CCc2ccccc21,.,.,.,30.0,79.4,.,.
O=S(=O)(c1ccc(F)cc1)N1CCC(n2cnc3ccccc32)CC1,/,.,/,.,/,.,/
CCCN(C(=O)COc1ccc(C(C)=O)cc1OC)C1CCS(=O)(=O)C1 (stereo unspecified),/,.,/,.,/,/,/
CCOC(=O)N1CCN(c2ccc(S(=O)(=O)N3CCC(C)CC3)cc2[N+](=O)[O-])CC1,/,.,/,.,/,/,/
Cc1cc(C)c2c(n1)sc1c(-c3ccccc3)c(C#N)c(N)nc12,.,.,.,90.6,.,.,47.8
CCOC(=O)N(C)S(=O)(=O)c1ccccc1[N+](=O)[O-],.,.,.,.,.,.,/
O=C(C1CC1)N1N=C(C2CCCCC2)CC1(O)C(F)(F)F (stereo unspecified),.,.,.,.,.,.,/
CCOc1ccccc1NC(=O)Cn1c(=O)n(-c2ccccc2)c(=O)c2oc3ccccc3c21,.,.,.,65.0,.,.,94.1
CCOc1ccc(C2/C(=C(\O)c3ccc4c(c3)OCCO4)C(=O)C(=O)N2CCN2CCOCC2)cc1OC (stereo unspecified),/,.,/,.,/,/,/
CCC(=O)Nc1ccc(-c2cc(-c3ccccc3)nc(-c3ccc(NC(=O)CC)cc3)n2)cc1,.,.,.,82.0,.,.,92.5
SMILES,Dynein cargo inh,UPR CHOP act,Lmaj promast,UPR XBP1 act,CHOP inhibitor,T cruzi repl,XBP1 UPR conf
Cc1ccc(-c2nnn(CC(=O)N(Cc3cccs3)C(C(=O)NC3CCCCC3)c3ccco3)n2)o1 (stereo unspecified),.,.,.,47.8,.,.,38.5
O=[N+]([O-])c1ccc(S(=O)(=O)NCC(c2cccnc2)N2CCc3ccccc3C2)cc1 (stereo unspecified),/,.,/,.,/,.,/
CC(=O)Nc1ccc(-c2cc(-c3ccc(NC(C)=O)cc3)nc(-c3ccccc3)n2)cc1,.,.,.,45.8,.,.,.
O=C(Nc1ccn(Cc2ccccc2F)n1)c1ccc(COc2cccc(Br)c2)cc1,.,.,.,.,.,.,/
O=C(c1ccccc1)N1CCN(C2CCCCCC2)CC1,.,.,.,.,.,.,/
Cc1ccc2nc(/C(C#N)=C/c3ccc(O)c(O)c3)[nH]c2c1,/,.,/,43.0,/,.,33.1
Nc1c(C(=O)Nc2cccc(F)c2)nnn1-c1ccc2c(c1)OCCO2,/,.,/,.,/,.,/
CCC(C)n1c(NC(=O)c2ccccc2)c(C#N)c2nc3ccccc3nc21 (stereo unspecified),.,.,.,63.0,/,.,.
Cc1c(CCOC(=O)C23CC4(C)CC(C)(CC(C)(C4)C2)C3)sc[n+]1CC(=O)c1ccccc1,.,.,.,39.5,.,.,64.8
C#CCOC(=O)CN1C(=O)c2cccc3cccc(c23)C1=O,/,.,/,.,/,.,/
CC(C)Cc1nnc(NC(=O)c2cc([N+](=O)[O-])ccc2N2CCOCC2)s1,/,.,/,.,/,.,/
O=C(O)CCCCCNC(=O)c1cccc(Br)c1,.,.,.,.,.,.,/
O=c1c(Cc2ccc(F)cc2)c(O)ccn1Cc1ccc(F)cc1,.,.,.,.,.,.,/
O=C(C(Cl)Cl)N1CCN(Cc2ccc3c(c2)OCO3)CC1,/,.,/,.,/,.,/
C=CCOc1ccc(-c2nc3c(c(=O)[nH]c(=O)n3CCCC)n2C)cc1Br,/,.,/,39.3,/,.,.
